The results in this text go back to ChEMBL document CHEMBL2331235, “Solphenazines A-F, glycosylated phenazines from Streptomyces sp. strain DL-93” (J Nat Prod, 2013).

In one data set the test system is Staphylococcus aureus. The data set is described as follows: Antimicrobial activity against methicillin-resistant Staphylococcus aureus ATCC 43300 by microbroth dilution assay. The class given is functional.
For another data set, the system named is Enterococcus faecalis. In words: Antimicrobial activity against vancomycin-resistant Enterococcus faecalis ATCC 51299 by microbroth dilution assay. The class given is functional.
The test system of another data set is Klebsiella pneumoniae. The data set is described as follows: Antimicrobial activity against Klebsiella pneumoniae ATCC 13883 by microbroth dilution assay. It counts as functional.
A further data set concerns Acinetobacter baumannii. The data set is described as follows: Antimicrobial activity against Acinetobacter baumannii ATCC 19606 by microbroth dilution assay. The class given is functional. The following applies: ATCC 19606 = CIP 70.34 = JCM 6841.
In a further data set the test system is Candida albicans. In words: Antimicrobial activity against Candida albicans ATCC 10231 by microbroth dilution assay. The class given is functional.
Data set [1] relates to Streptomyces scabiei. The data set is described as follows: Antimicrobial activity against Streptomyces scabies NRRL B 2795 at 25 ug/disk after 2 days by disk diffusion assay. The class given is functional. In short, it runs like this:
(§1)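 S. scabies grown 5 days in liquid ISP2, diluted 1:10 in molten ISP2 agar. Paper discs carrying 25 μg compound (applied in 20 μL methanol) were set on a thin agar layer and overlaid with 10 mL of the seeded agar (double-layer method). Plates were incubated 2 days at 30 °C, and inhibition zone diameters were measured.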

Another data set deals with Cryptococcus neoformans. The data set is described as follows: Antimicrobial activity against Cryptococcus neoformans ATCC 66031 by microbroth dilution assay. The class given is functional.
The subject of another data set is Pseudomonas aeruginosa. The data set is described as follows: Antimicrobial activity against Pseudomonas aeruginosa ATCC 27853 by microbroth dilution assay. It counts as functional.
Data set [2] concerns Streptomyces scabiei. In words: Antimicrobial activity against Streptomyces scabies LK 82 at 25 ug/disk after 2 days by disk diffusion assay. It counts as functional. In short, it runs like this: as §1
The subject of the next data set is Vero. The data set is described as follows: (§2) Cytotoxicity against African green monkey Vero cells at 150 uM after 72 hrs by MTT assay. The following applies: chlorocebus sabaeus, vero, 72 h, 150 µM. The class given is cell-based. In short, it runs like this:
(§3)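 Vero cells in MEM and HCT-116 cells in RPMI, each with 10% FBS, 1% penicillin–streptomycin and 1% Glutamax. Cells were seeded at 3.0 × 10^4 per well and left to adhere overnight. Medium was replaced, and compounds in DMSO were added to a final 150–0.1 μM. Cells were incubated 72 h at 37 °C in 4.5% CO2 (humidified), then viability was read by MTT.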

The test system of the next data set is Bacillus spizizenii. The data set is described as follows: Antimicrobial activity against Bacillus subtilis ATCC 6633 by microbroth dilution assay. It counts as functional.
The next data set relates to HCT16. In words: (§4) Cytotoxicity against human […] cells after 72 hrs by MTT assay. The class given is functional, cell-based. Summed up:
as §3

A further data set concerns Escherichia coli. The data set is described as follows: Antimicrobial activity against Escherichia coli ATCC 25922 by microbroth dilution assay. The class given is functional.
The nature of data set [3]: as §2. The following applies: chlorocebus sabaeus, Vero cells; read-out: GI. The class given is cell-based. Summed up:
as §3

Data set [4] can be described thus: as §4. It counts as functional, cell-based. Summed up:
as §3

Molecules are shown by their SMILES. Activity calls are given as the source filed them. The calls are words filed in the database; no cut-off is given here.

As to `O=C(O)c1cccc2nc3c(C(=O)O)cccc3nc12`, the minimal inhibitory concentration (MIC) against Staphylococcus aureus, against Enterococcus faecalis, against Klebsiella pneumoniae, in the data set with Acinetobacter baumannii, against Candida albicans and with Cryptococcus neoformans was more than 25 µg/mL throughout. The MIC in the data set on Pseudomonas aeruginosa, against Bacillus spizizenii and in the data set on Escherichia coli was more than 25 µg/mL in each case. Moreover, the outcome with Streptomyces scabiei [1], with Streptomyces scabiei [2] and with HCT16 was inactive. Moreover, the Activity result in the data set with Vero is recorded as “Non-toxic”.

Take `C[C@@H]1O[C@@H](OC(=O)c2ccc(O)cc2)[C@H](O)[C@H](O)[C@H]1O`: the minimal inhibitory concentration (MIC) with Staphylococcus aureus, against Enterococcus faecalis, with Klebsiella pneumoniae, against Acinetobacter baumannii, in the data set on Candida albicans and against Cryptococcus neoformans was more than 25 µg/mL throughout. Further, the MIC in the data set with Pseudomonas aeruginosa, against Bacillus spizizenii and against Escherichia coli was more than 25 µg/mL throughout. In addition, the outcome in the data set with Streptomyces scabiei [1] and in the data set on Streptomyces scabiei [2] was inactive.

For the compound `CNc1ccc(C(=O)O[C@@H]2O[C@@H](C)[C@H](O)[C@@H](O)[C@H]2O)cc1`, the minimum inhibitory concentration (MIC) in the data set with Staphylococcus aureus, against Enterococcus faecalis, against Klebsiella pneumoniae, with Acinetobacter baumannii, against Candida albicans and in the data set with Cryptococcus neoformans was more than 25 µg/mL each time. The MIC with Pseudomonas aeruginosa, in the data set with Bacillus spizizenii and in the data set on Escherichia coli was more than 25 µg/mL throughout. Further, the result in the data set with Streptomyces scabiei [1] and in the data set on Streptomyces scabiei [2] was inactive.

For `C[C@@H]1O[C@@H](Oc2cccc3nc4c(C(=O)O)cccc4nc23)[C@H](O)[C@H](O)[C@H]1O` [IZUMINOSIDE A], the MIC in the data set on Staphylococcus aureus, with Enterococcus faecalis, with Klebsiella pneumoniae, in the data set on Acinetobacter baumannii, against Candida albicans and in the data set on Cryptococcus neoformans was more than 25 µg/mL in each case. The minimum inhibitory concentration (MIC) against Pseudomonas aeruginosa, in the data set on Bacillus spizizenii and against Escherichia coli was more than 25 µg/mL each time. Besides, the result in the data set with Streptomyces scabiei [1], with Streptomyces scabiei [2] and with HCT16 was inactive. The Activity result in the data set on Vero is given as “Non-toxic”.

On to `C[C@@H]1O[C@@H](OC(=O)c2cccc3nc4c(C(=O)O)cccc4nc23)[C@H](O)[C@H](O)[C@H]1O` [IZUMINOSIDE C], for which the MIC in the data set on Staphylococcus aureus, in the data set on Enterococcus faecalis, against Klebsiella pneumoniae, in the data set with Acinetobacter baumannii, in the data set on Candida albicans and in the data set with Cryptococcus neoformans was more than 25 µg/mL throughout. Further, the MIC against Pseudomonas aeruginosa, against Bacillus spizizenii and against Escherichia coli was more than 25 µg/mL throughout. The outcome in the data set with Streptomyces scabiei [1], with Streptomyces scabiei [2] and in the data set with HCT16 was inactive. Also, the Activity entry with Vero is given as “Non-toxic”.

As to `CC(=O)O[C@@H]1[C@@H](O)[C@H](C)O[C@@H](OC(=O)c2cccc3nc4c(C(=O)O[C@@H]5O[C@@H](C)[C@H](O)[C@@H](O)[C@H]5O)cccc4nc23)[C@@H]1O` [SOPHENAZINE B], the MIC in the data set on Staphylococcus aureus, against Enterococcus faecalis, in the data set with Klebsiella pneumoniae, in the data set on Acinetobacter baumannii, with Candida albicans and against Cryptococcus neoformans was more than 25 µg/mL in each case. For the same compound, the minimal inhibitory concentration (MIC) in the data set on Pseudomonas aeruginosa, in the data set on Bacillus spizizenii and in the data set on Escherichia coli was more than 25 µg/mL each time. The outcome in the data set with Streptomyces scabiei [1] and in the data set with Streptomyces scabiei [2] was inactive. Further, the inhibition at 72 h, 150 µM in data set [3] came to 30%. In [4], this compound gave a concentration for a half-maximal effect (EC50) of 52 µM.

In the case of `CC(=O)O[C@@H]1[C@@H](O)[C@H](C)O[C@@H](OC(=O)c2cccc3nc4c(C(=O)O[C@@H]5O[C@@H](C)[C@H](O)[C@@H](OC(C)=O)[C@H]5O)cccc4nc23)[C@@H]1O` [SOPHENAZINE C], the MIC against Staphylococcus aureus, in the data set on Enterococcus faecalis, against Klebsiella pneumoniae, with Acinetobacter baumannii, in the data set on Candida albicans and in the data set with Cryptococcus neoformans was more than 25 µg/mL each time. The MIC in the data set with Pseudomonas aeruginosa, with Bacillus spizizenii and against Escherichia coli was more than 25 µg/mL in each case. In addition, the outcome in the data set with Streptomyces scabiei [1] and in the data set on Streptomyces scabiei [2] was inactive.

Take `C[C@@H]1O[C@@H](OC(=O)c2cccc3nc4c(O[C@@H]5O[C@@H](C)[C@H](O)[C@@H](O)[C@H]5O)cccc4nc23)[C@H](O)[C@H](O)[C@H]1O` [SOPHENAZINE D]: the MIC with Staphylococcus aureus, against Enterococcus faecalis, in the data set with Klebsiella pneumoniae, in the data set on Acinetobacter baumannii, in the data set on Candida albicans and against Cryptococcus neoformans was more than 25 µg/mL each time. Further, the MIC in the data set with Pseudomonas aeruginosa, in the data set with Bacillus spizizenii and in the data set on Escherichia coli was more than 25 µg/mL in each case. The result in the data set with Streptomyces scabiei [1], in the data set on Streptomyces scabiei [2] and in the data set with HCT16 was inactive. In the data set with Vero, the Activity result is reported as “Non-toxic”.

Turning to `COC(=O)c1cccc2nc3c(O[C@@H]4O[C@@H](C)[C@H](O)[C@@H](O)[C@H]4O)cccc3nc12` [SOPHENAZINE E], the MIC in the data set with Staphylococcus aureus, against Enterococcus faecalis, against Klebsiella pneumoniae, with Acinetobacter baumannii, in the data set with Candida albicans and against Cryptococcus neoformans was more than 25 µg/mL each time. Also, the minimal inhibitory concentration (MIC) with Pseudomonas aeruginosa, against Bacillus spizizenii and in the data set with Escherichia coli was more than 25 µg/mL each time. Besides, the result in the data set with Streptomyces scabiei [1], in the data set with Streptomyces scabiei [2] and in the data set on HCT16 was inactive. Moreover, the Activity entry in the data set with Vero was “Non-toxic”.

Consider `C[C@@H]1O[C@@H](Oc2cccc3nc4c(O[C@@H]5O[C@@H](C)[C@H](O)[C@@H](O)[C@H]5O)cccc4nc23)[C@H](O)[C@H](O)[C@H]1O` [SOPHENAZINE F], for which the minimum inhibitory concentration (MIC) with Staphylococcus aureus, in the data set with Enterococcus faecalis, with Klebsiella pneumoniae, against Acinetobacter baumannii, against Candida albicans and against Cryptococcus neoformans was more than 25 µg/mL throughout. The minimum inhibitory concentration (MIC) in the data set on Pseudomonas aeruginosa, against Bacillus spizizenii and in the data set with Escherichia coli was more than 25 µg/mL throughout. The outcome in the data set with Streptomyces scabiei [1] and in the data set on Streptomyces scabiei [2] was inactive. Besides, the half-maximal effective concentration (EC50) in data set [4] was determined as 45 µM.
